Measured values from ChEMBL document CHEMBL5543124, “Lead Compound Development of SRC-3 Inhibitors with Improved Pharmacokinetic Properties and Anticancer Efficacy” (J Med Chem, 2024).
Activity calls are given as the source filed them. The calls are words filed in the database; no cut-off is given here.

Tests used:
PANC-1 = assay: Cytotoxicity against human PANC-1 cells assessed as inhibition of cell growth incubated for 72 hrs by MTT assay; type: functional, cell-based; settings: PANC-1, 72 h
In short: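 Cells seeded and grown to 70–80% confluence, then exposed for 72 h to a titration series (0.2–1000 nM). Viability read by MTT relative to untreated cells, with 6 replicates per concentration. IC50 fitted with a Hill-slope model.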

[1] = Tmax in CD-1 mouse at 10 mg/kg,po administration measured upto 48 hrs by LC-MS/MS analysis; type: ADME, organism-based; settings: in vivo
In short: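 Male ICR mice (n=3) dosed by oral gavage at 10 mg/kg from a 1 mg/mL solution in 20% DMSO/16% PEG/4% dextrose in PBS. Tail-vein blood (10 μL) drawn at 15 and 30 min and at 1, 2, 4, 8, 24 and 48 h. Plasma quantified by LC-MS/MS against calibration standards. Parameters from non-compartmental extravascular model.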

[2] = Drug concentration in CD-1 mouse plasma at 37.7 micromol/kg,ip administration measured after 22 hrs by LC-MS/MS analysis; type: ADME, cell-free; settings: dose 37.7 µmol/kg
In short: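 Female CD-1 mice (n = 3) dosed ip at 37.7 μmol/kg. Blood (20 μL) taken at 0.25, 5 and 22 h, processed to plasma, and drug quantified by LC-MS/MS.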

[3] = Stability in human plasma incubated upto 150 mins; type: ADME, cell-free; settings: 2.5 h
[4] = Stability in CD-1 mouse plasma at 37.7 micromol/kg,ip administration measured after 22 hrs by LC-MS/MS analysis; type: ADME, cell-free; settings: at 37.7 µmol/kg
In short: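 Female CD-1 mice (n=3) dosed i.p. at 37.7 μmol/kg (equimolar across compounds). Blood (20 μL) drawn at 0.25, 5 and 22 h and processed to plasma. Drug levels quantified by LC-MS/MS.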

[5] = molecular target: Nuclear receptor coactivator 3 (Homo sapiens) (UniProt Q9Y6Q9); assay: Inhibition of recombinant His-tagged SRC-3 (unknown origin) expressed in baculovirus assessed as reduction in recruitment of SRC-3 in ER complex at 0.15 uM incubated for 30 mins by pull-down based western blotting analysis
Sequence of Nuclear receptor coactivator 3 (Homo sapiens) (Q9Y6Q9 2-1424 limits assumed): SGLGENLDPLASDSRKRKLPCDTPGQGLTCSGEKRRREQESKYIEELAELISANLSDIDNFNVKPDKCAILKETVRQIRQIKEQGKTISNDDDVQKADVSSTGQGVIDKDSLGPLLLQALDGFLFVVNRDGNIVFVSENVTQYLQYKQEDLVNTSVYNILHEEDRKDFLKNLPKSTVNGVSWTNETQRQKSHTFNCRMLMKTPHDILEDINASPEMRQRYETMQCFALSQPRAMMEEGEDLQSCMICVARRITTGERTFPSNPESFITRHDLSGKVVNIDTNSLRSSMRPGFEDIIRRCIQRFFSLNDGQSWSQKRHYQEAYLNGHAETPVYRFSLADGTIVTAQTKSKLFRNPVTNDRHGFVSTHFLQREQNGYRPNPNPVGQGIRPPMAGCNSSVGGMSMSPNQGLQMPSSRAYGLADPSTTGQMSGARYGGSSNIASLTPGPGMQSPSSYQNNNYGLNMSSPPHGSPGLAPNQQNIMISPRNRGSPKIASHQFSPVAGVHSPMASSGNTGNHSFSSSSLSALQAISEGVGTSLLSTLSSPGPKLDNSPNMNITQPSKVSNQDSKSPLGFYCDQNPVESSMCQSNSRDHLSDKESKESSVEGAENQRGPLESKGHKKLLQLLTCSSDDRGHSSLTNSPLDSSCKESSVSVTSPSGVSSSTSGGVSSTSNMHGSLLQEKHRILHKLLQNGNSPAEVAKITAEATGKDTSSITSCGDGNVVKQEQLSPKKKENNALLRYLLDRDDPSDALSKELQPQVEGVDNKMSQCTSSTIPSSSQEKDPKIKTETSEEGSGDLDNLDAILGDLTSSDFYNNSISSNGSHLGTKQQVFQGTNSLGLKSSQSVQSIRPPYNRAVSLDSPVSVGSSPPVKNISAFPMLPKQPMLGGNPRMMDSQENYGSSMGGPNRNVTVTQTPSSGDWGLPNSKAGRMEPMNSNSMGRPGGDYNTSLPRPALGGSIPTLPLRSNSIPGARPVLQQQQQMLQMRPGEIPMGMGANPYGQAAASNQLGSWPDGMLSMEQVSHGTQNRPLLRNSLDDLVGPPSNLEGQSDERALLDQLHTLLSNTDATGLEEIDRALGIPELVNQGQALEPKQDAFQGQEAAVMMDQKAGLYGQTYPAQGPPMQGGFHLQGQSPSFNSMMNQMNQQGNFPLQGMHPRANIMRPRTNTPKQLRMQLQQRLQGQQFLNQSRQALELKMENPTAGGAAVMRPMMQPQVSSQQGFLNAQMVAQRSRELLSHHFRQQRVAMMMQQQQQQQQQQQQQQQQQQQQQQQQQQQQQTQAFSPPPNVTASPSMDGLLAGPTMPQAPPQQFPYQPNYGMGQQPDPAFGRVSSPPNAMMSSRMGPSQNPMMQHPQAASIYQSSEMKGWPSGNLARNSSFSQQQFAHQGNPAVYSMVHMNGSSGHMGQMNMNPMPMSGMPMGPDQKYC
In short: (§1)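 Purified baculovirus-expressed His-SRC-3-flag (0.1 μg) preincubated with compound or vehicle for 30 min on ice. Then 0.1 μg recombinant ERα and His-p300 plus ERE-containing DNA oligo and 1 μM 17β-estradiol added, 1 h on ice. ER complexes immunoprecipitated with anti-ERα antibody; SRC-3 and p300 detected by western blot.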

[6] = molecular target: Nuclear receptor coactivator 3 (Homo sapiens) (UniProt Q9Y6Q9); assay: Inhibition of recombinant His-tagged SRC-3 (unknown origin) expressed in baculovirus assessed as reduction in recruitment of p300 in ER complex at 0.15 uM incubated for 30 mins by pull-down based western blotting analysis; in short: as §1
MDA-PCa-118b = assay: Antitumor activity against patient derived MDA-PCa-118b cells xenografted in SCID mouse assessed as reduction in tumor burden in femur at 10 mg/kg,ip administration measured after 4 weeks by CT imaging analysis; type: functional, organism-based; settings: Homo sapiens
In short: (§2)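 AR-PDX 118b cells (1×10^5) injected via intra-femoral artery in male SCID mice (8–9 weeks). After 2 weeks, 10 mg/kg/day ip or vehicle for 4 weeks (n = 9/group). X-ray imaging every two weeks. At the end, femurs CT-scanned (5 per group) with 3D-reconstruction tumor size, and H&E histology used for tumor/femur area ratio.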

[7] = Antitumor activity against patient derived MDA-PCa-118b cells xenografted in SCID mouse assessed as reduction in femur volume at 10 mg/kg,ip administration measured after 4 weeks by CT imaging analysis; type: functional, Homo sapiens; set-up: scale not given: the % may be the effect or the level left; in short: as §2

C/C(=N\N=c1/[nH]c2cc(F)c(F)cc2n1C)c1ccc(F)cn1
IC50 (PANC-1): 29 nM | Tmax [1]: 15 min | concentration at 22 h [2]: 47 nM | Stability [3]: Stable | Stability [4]: Stable | inhibition [5]: Active | inhibition [6]: Active | Activity (MDA-PCa-118b): Active | Activity [7]: >55%
